According to ChEMBL document CHEMBL3351225, “Design, synthesis, and structure-activity and structure-pharmacokinetic relationship studies of novel [6,6,5] tricyclic fused oxazolidinones leading to the discovery of a potent, selective, and orally bioavailable FXa inhibitor” (J Med Chem, 2014):

Experiments:
[1] = Volume of distribution at steady state in Sprague-Dawley rat at 3 mg/kg, iv; format: ADME, organism-based; parameters: dose 3 mg/kg, route intravenous; conditions: in vivo, read-out: Vdss
Summary of the method: (§1)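 Male Sprague-Dawley rats, 200−220 g, four per group. Vehicle was 5% DMSO + 5% Tween-80 in 90% saline. The reference drug was given in 10% DMSO + 10% Tween-80 + 80% PEG400 (40% solution in saline). Serial retrobulbar vein samples were quantified by LC-MS. Parameters came from noncompartmental analysis of mean plasma concentrations.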

Plasma [2] = experiment: Anticoagulant activity in citrated rabbit plasma assessed as drug concentration required to double plasma clotting time preincubated for 10 mins at 37 degC by coagulometry; format: functional, Oryctolagus cuniculus
Summary of the method: (§2)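 Test compound or DMSO added to citrated rabbit plasma (3.8% sodium citrate, 10:90 v/v) and preincubated 10 min at 37 °C. PT and aPTT clotting times measured on a coagulometer with commercial kits. Activity expressed as the concentration needed to double plasma clotting time (CT2, μM).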

Coagulation factor IX = Coagulation factor IX (Homo sapiens, UniProt P00740); experiment: Inhibition of human factor 9a using CH3SO2-(D)CHG Gly-Arg-pNA, Biophen-CS51 chromogenic substrate
Sequence of Coagulation factor IX (P00740 47-191 limits assumed): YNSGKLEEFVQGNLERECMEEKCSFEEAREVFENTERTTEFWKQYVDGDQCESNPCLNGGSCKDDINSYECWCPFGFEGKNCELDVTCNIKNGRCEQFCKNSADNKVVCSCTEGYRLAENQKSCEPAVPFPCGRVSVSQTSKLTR
Sequence of Coagulation factor IX (P00740 227-461 limits assumed): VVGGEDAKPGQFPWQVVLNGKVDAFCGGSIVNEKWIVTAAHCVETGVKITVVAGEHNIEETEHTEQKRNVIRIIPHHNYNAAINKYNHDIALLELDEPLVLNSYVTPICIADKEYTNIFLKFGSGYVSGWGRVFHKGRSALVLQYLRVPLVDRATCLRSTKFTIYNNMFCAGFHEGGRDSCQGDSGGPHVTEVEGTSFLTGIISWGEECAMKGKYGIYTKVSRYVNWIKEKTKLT

Prothrombin = Prothrombin (Homo sapiens, UniProt P00734); experiment: Inhibition of human factor 2a using L-pyro-Glu-Pro-ArgpNA, S-2366 chromogenic substrate
Summary of the method: (§3)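 Human enzyme and inhibitor were premixed and preincubated, then the chromogenic substrate was added. Substrate levels: 300 μM S-2765 (FXa, trypsin); 200 μM S-2366 (FIIa); 2 mM S-2366 (FVIIa, FXIa). pNA release was monitored continuously at 405 nm for 20 min at 37 °C. IC50 was obtained by nonlinear regression.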

[3] = AUC (0 to infinity) in Sprague-Dawley rat at 10 mg/kg, po; format: ADME, organism-based; parameters: time infinity, dose 10 mg/kg, route oral; conditions: plasma; summary of the method: as §1
[4] = Cmax in Sprague-Dawley rat at 10 mg/kg, po; format: ADME, organism-based; parameters: dose 10 mg/kg, route oral; conditions: in vivo; summary of the method: as §1
[5] = Tmax in Sprague-Dawley rat at 10 mg/kg, po; format: ADME, organism-based; parameters: dose 10 mg/kg, route oral; conditions: in vivo; summary of the method: as §1
Coagulation factor XI = Coagulation factor XI (Homo sapiens, UniProt P03951); experiment: Inhibition of human factor 11a using S-2366 chromogenic substrate; summary of the method: as §3
Sequence of Coagulation factor XI (P03951 19-387 limits assumed): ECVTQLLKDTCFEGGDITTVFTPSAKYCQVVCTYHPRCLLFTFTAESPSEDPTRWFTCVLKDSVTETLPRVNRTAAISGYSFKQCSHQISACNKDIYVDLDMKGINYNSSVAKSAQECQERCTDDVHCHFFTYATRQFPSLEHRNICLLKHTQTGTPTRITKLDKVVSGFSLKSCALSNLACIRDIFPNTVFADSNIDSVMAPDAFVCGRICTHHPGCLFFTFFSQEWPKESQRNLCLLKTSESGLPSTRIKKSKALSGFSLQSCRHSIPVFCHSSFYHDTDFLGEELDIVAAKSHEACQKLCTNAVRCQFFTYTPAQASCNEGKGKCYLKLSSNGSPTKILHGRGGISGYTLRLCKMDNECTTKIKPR
Sequence of Coagulation factor XI (P03951 388-625 limits assumed): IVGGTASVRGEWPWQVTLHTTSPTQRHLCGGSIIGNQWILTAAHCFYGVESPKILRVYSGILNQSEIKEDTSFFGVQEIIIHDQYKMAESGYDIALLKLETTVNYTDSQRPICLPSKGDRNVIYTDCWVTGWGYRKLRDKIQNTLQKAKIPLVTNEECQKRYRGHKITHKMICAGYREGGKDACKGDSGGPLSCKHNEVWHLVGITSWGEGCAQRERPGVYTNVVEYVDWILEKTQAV

Plasma [6] = experiment: Anticoagulant activity in citrated rabbit plasma assessed as activated partial thromboplastin time preincubated for 10 mins at 37 degC by coagulometry; format: functional, Oryctolagus cuniculus; summary of the method: as §2
Coagulation factor X = Coagulation factor X (Homo sapiens, UniProt P00742); experiment: Inhibition of human factor 10a using N-Z-D-Arg-Gly-Arg-pNA, S-2765 chromogenic substrate
Sequence of Coagulation factor X (P00742 41-179 limits assumed): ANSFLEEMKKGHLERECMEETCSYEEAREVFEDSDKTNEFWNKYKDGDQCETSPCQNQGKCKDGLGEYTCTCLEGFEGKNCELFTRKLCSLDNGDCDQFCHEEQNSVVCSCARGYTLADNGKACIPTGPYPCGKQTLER
Sequence of Coagulation factor X (P00742 235-488 limits assumed): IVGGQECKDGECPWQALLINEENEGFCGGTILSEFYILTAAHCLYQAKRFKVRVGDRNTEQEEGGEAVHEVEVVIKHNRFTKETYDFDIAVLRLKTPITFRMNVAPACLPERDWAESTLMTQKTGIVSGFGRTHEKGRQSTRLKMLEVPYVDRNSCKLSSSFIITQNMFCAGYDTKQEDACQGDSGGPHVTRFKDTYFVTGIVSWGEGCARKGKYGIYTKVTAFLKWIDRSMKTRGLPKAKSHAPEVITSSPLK

[7] = Plasma clearance in Sprague-Dawley rat at 3 mg/kg, iv; format: ADME, organism-based; parameters: dose 3 mg/kg, route intravenous; summary of the method: as §1
Coagulation factor VII = target: T1, Coagulation factor VII (Homo sapiens, UniProt P08709); experiment: Inhibition of human factor 7a using S-2366 chromogenic substrate; summary of the method: as §3
T1 sequence (P08709 whole entry): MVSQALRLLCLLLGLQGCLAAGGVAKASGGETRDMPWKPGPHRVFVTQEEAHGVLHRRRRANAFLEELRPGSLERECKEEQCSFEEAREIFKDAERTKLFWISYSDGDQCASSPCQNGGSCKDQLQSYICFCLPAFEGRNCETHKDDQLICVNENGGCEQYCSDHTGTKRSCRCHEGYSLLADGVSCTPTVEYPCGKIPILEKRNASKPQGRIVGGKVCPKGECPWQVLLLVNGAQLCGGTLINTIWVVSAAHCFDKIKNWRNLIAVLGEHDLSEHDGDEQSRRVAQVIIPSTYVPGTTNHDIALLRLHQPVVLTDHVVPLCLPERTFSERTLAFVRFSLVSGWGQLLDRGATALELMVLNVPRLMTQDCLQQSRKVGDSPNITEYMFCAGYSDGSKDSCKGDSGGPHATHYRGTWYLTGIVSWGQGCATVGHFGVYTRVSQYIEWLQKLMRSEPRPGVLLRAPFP

[8] = Oral bioavailability in Sprague-Dawley rat at 10 mg/kg; format: ADME, organism-based; conditions: in vivo; summary of the method: as §1
[9] = Elimination half life in Sprague-Dawley rat at 3 mg/kg, iv; format: ADME, organism-based; parameters: dose 3 mg/kg, route intravenous; conditions: in vivo, read-out: beta t1/2 (converted); summary of the method: as §1
[10] = Elimination half life in Sprague-Dawley rat at 10 mg/kg, po; format: ADME, organism-based; parameters: dose 10 mg/kg, route oral; conditions: in vivo, read-out: beta t1/2 (converted); summary of the method: as §1
Trypsin = Trypsin (Homo sapiens, UniProt P07477+P07478+P35030); experiment: Inhibition of human trypsin using N-Z-D-Arg-Gly-Arg-pNA, S-2765 chromogenic substrate; format: protein assay; summary of the method: as §3
[11] = AUC (0 to infinity) in Sprague-Dawley rat at 3 mg/kg, iv; format: ADME, organism-based; parameters: time infinity, dose 3 mg/kg, route intravenous; conditions: plasma; summary of the method: as §1
[12] = Volume of distribution at steady state in Beagle dog at 0.5 mg/kg, iv; format: ADME, organism-based, Canis lupus familiaris; parameters: dose 0.5 mg/kg, route intravenous; conditions: in vivo, read-out: Vdss
Summary of the method: (§4)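 Male dogs, three per group. Dosed orally at 1 mg/kg or by intravenous infusion at 0.5 mg/kg. Vehicle was 5% DMSO + 5% Tween-80 in 90% saline, or 10% DMSO + 10% Tween-80 + 80% PEG400 for the reference drug. Foreleg blood samples were quantified by LC-MS. Parameters came from noncompartmental analysis of mean plasma concentrations.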

[13] = Plasma clearance in Beagle dog at 0.5 mg/kg, iv; format: ADME, organism-based, Canis lupus familiaris; parameters: dose 0.5 mg/kg, route intravenous; summary of the method: as §4
[14] = Elimination half life in Beagle dog at 1 mg/kg, po; format: ADME, organism-based, Canis lupus familiaris; parameters: dose 1 mg/kg, route oral; conditions: in vivo; summary of the method: as §4
[15] = Tmax in Sprague-Dawley rat at 3 mg/kg, po; format: ADME, organism-based; parameters: dose 3 mg/kg, route oral; conditions: in vivo
[16] = Elimination half life in Sprague-Dawley rat at 3 mg/kg, po; format: ADME, organism-based; parameters: dose 3 mg/kg, route oral; conditions: in vivo, read-out: beta t1/2 (converted)
[17] = Oral bioavailability in Beagle dog at 1 mg/kg; format: ADME, organism-based, Canis lupus familiaris; conditions: in vivo; summary of the method: as §4
[18] = AUC (0 to infinity) in Beagle dog at 1 mg/kg, po; format: ADME, organism-based, Canis lupus familiaris; parameters: time infinity, dose 1 mg/kg, route oral; conditions: plasma; summary of the method: as §4
[19] = Cmax in Sprague-Dawley rat at 3 mg/kg, po; format: ADME, organism-based; parameters: dose 3 mg/kg, route oral; conditions: in vivo
[20] = Oral bioavailability in Sprague-Dawley rat at 3 mg/kg; format: ADME, organism-based; conditions: in vivo
[21] = AUC (0 to infinity) in Sprague-Dawley rat at 3 mg/kg, po; format: ADME, organism-based; parameters: time infinity, dose 3 mg/kg, route oral; conditions: plasma
[22] = Cmax in Beagle dog at 1 mg/kg, po; format: ADME, organism-based, Canis lupus familiaris; parameters: dose 1 mg/kg, route oral; conditions: in vivo; summary of the method: as §4
[23] = Tmax in Beagle dog at 1 mg/kg, po; format: ADME, organism-based, Canis lupus familiaris; parameters: dose 1 mg/kg, route oral; conditions: in vivo; summary of the method: as §4
Rattus norvegicus [24] = experiment: Antithrombotic activity in rat model of arteriovenous shunt-induced thrombosis assessed as reduction in thrombus formation dosed orally 60 mins before shunt opening; conditions: po
[25] = AUC (0 to infinity) in Beagle dog at 0.5 mg/kg, iv; format: ADME, organism-based, Canis lupus familiaris; parameters: time infinity, dose 0.5 mg/kg, route intravenous; conditions: plasma; summary of the method: as §4
Rattus norvegicus [26] = experiment: Antithrombotic activity in rat model of FeCl3-induced venous thrombosis assessed as reduction in thrombus formation dosed orally 60 mins before thrombus formation; conditions: po
[27] = Elimination half life in Beagle dog at 0.5 mg/kg, iv; format: ADME, organism-based, Canis lupus familiaris; parameters: dose 0.5 mg/kg, route intravenous; conditions: in vivo; summary of the method: as §4
Rattus norvegicus [28] = experiment: Induction of tail bleeding in rat assessed as prolongation of bleeding time dosed orally 60 mins before surgery; format: organism-based; conditions: in vivo, po, 1 h
Summary of the method: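 Anesthetized rats were dosed orally with compound suspended in 0.5% CMC-Na, or vehicle, 60 min before the tail was transected 4 mm from the tip. The tail was immersed vertically in saline at 37 °C. Bleeding time was taken as the point when flow ceased for >30 s, with a 30 min maximum.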

Compound	Vd [1] [L/kg]	Activity (Plasma [2]) [µM]	IC50 (Coagulation factor IX) [µM]	IC50 (Prothrombin) [µM]	AUC(0-inf) [3] [ng·h/mL]	Cmax [4] [ng/mL]	Tmax [5] [h]	IC50 (Coagulation factor XI) [µM]	2aPTT (Plasma [6]) [µM]	IC50 (Coagulation factor X) [µM]	clearance [7] [mL/min/kg]	IC50 (Coagulation factor VII) [µM]	bioavailability [8] [%]	half-life [9] [h]	half-life [10] [h]	IC50 (Trypsin) [µM]	AUC(0-inf) [11] [ng·h/mL]	also measured
O=C(NC[C@@H]1OC(=O)N2c3ccc(N4CCOCC4=O)cc3CC[C@@H]12)c1ccc(Cl)s1	0.144	0.37	> 100	> 100	14200	3020	2.3	> 100	0.33	0.00471	2.48	> 100	20.4	0.74	3.54	> 100	20400	–
O=C(NC[C@@H]1OC(=O)N2c3ccc(N4CCOCC4=O)cc3NC[C@@H]12)c1ccc(Cl)s1	0.199	0.48	> 100	> 100	1350	565	0.44	> 100	0.43	0.00506	9.22	> 100	6.8	0.86	1.52	> 100	5700	–
O=C(NC[C@H]1CN(c2ccc(N3CCOCC3=O)cc2)C(=O)O1)c1ccc(Cl)s1 [RIVAROXABAN]	0.19	0.4	–	–	–	–	–	–	0.32	–	5.05	–	–	1.27	–	–	9980	Vd [12]: 2.8 L/kg; clearance [13]: 10 mL/min/kg; half-life [14]: 1.8 h; Tmax [15]: 0.88 h; half-life [16]: 2.9 h; bioavailability [17]: 68%; AUC(0-inf) [18]: 1000 ng·h/mL; Cmax [19]: 850 ng/mL; bioavailability [20]: 21.3%; AUC(0-inf) [21]: 2260 ng·h/mL; Cmax [22]: 333 ng/mL; Tmax [23]: 0.7 h; ED50 (Rattus norvegicus [24]): 3.72 mg/kg; AUC(0-inf) [25]: 916 ng·h/mL; ED50 (Rattus norvegicus [26]): 4.86 mg/kg; half-life [27]: 2.4 h; Activity (Rattus norvegicus [28]): Dose-dependent effect
